Source: publication PMC12103582 (Nature Communications, 2025)

What was measured:
[1] = tested on: patients who underwent elective abdominal surgery; experiment: HSK21542-303: safety; type: in vivo, human
In short: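 First dose given by i.v. pump within 10 min of randomization and a resting NRS ≥4 (within 4 h postsurgery); three doses 8 h ±15 min apart. Rescue flurbiprofen axetil 50 mg i.v. Antiemetic on demand only, tropisetron 2.5 mg preferred. TEAEs graded by CTCAE v5.0, with labs, ECG and vital signs over an 8-day follow-up.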

[2] = cited from earlier work
[3] = tested on: postoperative pain in patients who underwent elective abdominal surgery; experiment: HSK21542-303 phase 3 trial: efficacy; type: in vivo, human; conditions: for SPID0–12h, LS mean (SE): 1.0 μg/kg (tramadol 50 mg/dose) i.v. at 0, 8, 16 h; for Time to rescue analgesic initiation, P25 (95% CI): 25th percentile; for Cumulative rescue analgesic dose 0–12h / Cumulative rescue analgesic dose 0–24 h: flurbiprofen axetil i.v.; for Cumulative rescue analgesic dose 0–12h / Cumulative rescue analgesic dose 0–24 h / Duration of analgesic effect / Patient satisfaction score / Physician satisfaction score: mean (SD); for Rescue analgesic received 0–12h, n (%) / Rescue analgesic received 0–24 h, n (%): rescue flurbiprofen axetil 50 mg i.v.; for NRS ≤3 12 h, n (%) / NRS ≤3 24 h, n (%): resting pain; for Patient satisfaction score / Physician satisfaction score: scale 0–10 at 24 h
[4] = HSK21542-303, follow-up period, arms taken as HSK21542 vs tramadol vs placebo
[5] = HSK21542-303, FAS, flurbiprofen axetil 50 mg i.v.

COc1cccc(C2(O)CCCCC2CN(C)C)c1 (stereo not drawn) [Tramadol, tramadol]
incidence of nausea ([1]; HSK21542-303): 41.9%
incidence of vomiting ([1]; HSK21542-303): 38.0%
patients administered antiemetics within 24 h post first dose ([1]; HSK21542-303): 54 (41.9%) n (%)
patients with TEAEs that led to study withdrawal ([1]; HSK21542-303): two
Anemia ([1]; HSK21542-303, safety set): 16 (12.4) n (%)
Decreased lymphocyte count ([1]; HSK21542-303, safety set): 0 n (%)
Decreased serum potassium ([1]; HSK21542-303, safety set): 3 (2.3) n (%)
Decreased thyroid-stimulating hormone ([1]; HSK21542-303, safety set): 0 n (%)
Drug-related TEAE ([1]; HSK21542-303, safety set): 74 (57.4) n (%)
Fever ([1]; HSK21542-303, safety set): 10 (7.8) n (%)
Hematuria ([1]; HSK21542-303, safety set): 2 (1.6) n (%)
Hypokalemia ([1]; HSK21542-303, safety set): 10 (7.8) n (%)
Inflammation ([1]; HSK21542-303, safety set): 1 (0.8) n (%)
Nausea ([1]; HSK21542-303, safety set): 54 (41.9) n (%)
SAE ([1]; HSK21542-303, safety set): 1 (0.8) n (%)
Vomiting ([1]; HSK21542-303, safety set): 49 (38.0) n (%)
Any AE ([1]; HSK21542-303, safety set, 1.0 μg/kg (tramadol 50 mg/dose) i.v. at 0, 8, 16 h): 108 (83.7) n (%)
SAE ([1]; HSK21542-303, safety set, listed as tramadol): One
abnormal diastolic blood pressure [1, 4]: 0 cases
abnormal heart rate [1, 4]: 1 case
abnormal systolic blood pressure [1, 4]: 0 case
excretion [2]: mainly excreted via the kidneys
patients with NRS ≤3 within 12 h ([3]; HSK21542-303, FAS): 51.2%
patients with NRS ≤3 within 24 h ([3]; HSK21542-303, FAS): 48.1%
SPID0–12h, LS mean (SE) ([3]; HSK21542-303, FAS): −28.7 (1.11)
Time to rescue analgesic initiation, P25 (95% CI) ([3]; HSK21542-303, FAS): 1.17 (0.53, 4.57) h
patients who received rescue analgesics within 0–12 h after first dose [3, 5]: 34.1%
patients who received rescue analgesics within 0–24 h after first dose [3, 5]: 35.7%
Cumulative rescue analgesic dose 0–12h ([3]; HSK21542-303, FAS): 26.7 (44.21) mg
Cumulative rescue analgesic dose 0–24 h ([3]; HSK21542-303, FAS): 29.3 (46.78) mg
Duration of analgesic effect ([3]; HSK21542-303, FAS): 21.3 (5.46) h
Rescue analgesic received 0–12h, n (%) ([3]; HSK21542-303, FAS): 44 (34.1) n (%)
Rescue analgesic received 0–24 h, n (%) ([3]; HSK21542-303, FAS): 46 (35.7) n (%)
NRS ≤3 12 h, n (%) ([3]; HSK21542-303, FAS): 66 (51.2) n (%)
NRS ≤3 24 h, n (%) ([3]; HSK21542-303, FAS): 62 (48.1) n (%)
Patient satisfaction score ([3]; HSK21542-303, FAS): 8.5 (1.58)
Physician satisfaction score ([3]; HSK21542-303, FAS): 8.4 (1.42)
SPID0–12h, LS mean (SE) ([3]; HSK21542-303, PPS): −29.8 (0.99)
Time to rescue analgesic initiation, P25 (95% CI) ([3]; HSK21542-303, PPS): 1.89 (0.60, 12.73) h
Cumulative rescue analgesic dose 0–12h ([3]; HSK21542-303, PPS): 23.3 (39.39) mg
Cumulative rescue analgesic dose 0–24 h ([3]; HSK21542-303, PPS): 26.0 (42.68) mg
Duration of analgesic effect ([3]; HSK21542-303, PPS): 22.4 (3.09) h
Rescue analgesic received 0–12h, n (%) ([3]; HSK21542-303, PPS): 39 (32.5) n (%)
Rescue analgesic received 0–24 h, n (%) ([3]; HSK21542-303, PPS): 41 (34.2) n (%)
NRS ≤3 12 h, n (%) ([3]; HSK21542-303, PPS): 63 (52.5) n (%)
NRS ≤3 24 h, n (%) ([3]; HSK21542-303, PPS): 59 (49.2) n (%)
Patient satisfaction score ([3]; HSK21542-303, PPS): 8.5 (1.59)
Physician satisfaction score ([3]; HSK21542-303, PPS): 8.4 (1.43)
